Compound activity (PubChem BioAssay)
UPR XBP1 act = activators of adaptive arm of unfolded protein response (XBP1) | CHO-XBP1 luciferase reporter, IRE1-XBP1 UPR activation, luminescence; percent of tunicamycin response, DMSO as zero | activation, % at 20 µM | 330,000 compounds, 0.33% hits | AID 463104;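 active = versus positive control, 20 µM dose yields 30% or more activation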;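 note: 100% = tunicamycin at 10 µg/mL and 0% = DMSO only wells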
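Assay system: CHO-XBP1 luciferase reporter cells; Schedule: 6 h treatment, 37 °C; Detection: glow luminescence from Steady-Glo reagent; Benchmarks: high control tunicamycin 10 µg/mL final, low control DMSO vehicle only.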
CHOP inhibitor = blocks CHOP induction under ER stress; CHO-K1 CHOP-promoter luciferase, tunicamycin-induced, 15-18 h; inhibition, % at 10 µM; 220,000 compounds, 3.8% hits;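 active = compounds that reduced the stress-induced luciferase reporter signal by more than about 70% of percent inhibition, limit read from the data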;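 note: 0% = tunicamycin plus vehicle and 100% = wells without tunicamycin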
UPR CHOP act = activators of apoptotic arm of unfolded protein response (CHOP); activation, % at 10 µM; 330,000 compounds, 0.34% hits; CHO-CHOP luciferase reporter, UPR activation, luminescence; percent of tunicamycin response over DMSO baseline;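 active = at 10 µM dose, activation of 40% or more, normalized to positive control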;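 note: 100% = tunicamycin at 10 µg/mL and 0% = DMSO alone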
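Assay system: CHO cells with stable CHOP pathway luciferase reporter; Buffer or medium: F12 plus 10% serum; Times: 16-18 h cell attachment, then 6 h compound exposure, 37 °C; Signal: luciferase luminescence; Read-out basis: percent activation relative to tunicamycin control; Control set: tunicamycin high control, DMSO low control.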
NR3A LBD binder = modulates the human NR3A ligand-binding domain; NR3A LBD differential scanning fluorimetry, Tm shift; 0% = protein alone, 100% = glycine-bound protein; Tm shift relative to glycine control, % at 25 µM; 340,000 compounds, 2.5% hits; AID 1259313;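 active = melting temperature shift of at least 10% of the positive control shift, at one fixed dose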
aDG glyco up = alpha-DG glycosylation activation | activation, % at 10 µM | Pro5-aDG cells, alpha-DG glycosylation AlphaScreen (IIH6); 0% Pro5, 100% B10-LARGE cell signal | 360,000 compounds, 0.22% hits;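 active = activation of at least 8% versus controls, or a plate z-score of at least 8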;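 note: Pro5 are CHO cells carrying HIG-tagged alpha-DG that lacks glycosylation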
MPTP block = blocks calcium-induced mitochondrial swelling; isolated mouse mitochondria, Ca2+ swelling absorbance, 30 min; 360,000 compounds, 1.4% hits; inhibition, % at 10 µM;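 active = inhibition of 50% or more, scaled per plate between neutral and stimulator controls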;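 note: 0% = DMSO wells given calcium and 100% = 1 mM EGTA wells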
The depositor's hits bear a star; . = no result given. Sampled rows, rich in hits. Any-hit rate of the full collection: about 5.6%.

SMILES	UPR XBP1 act	CHOP inhibitor	UPR CHOP act	NR3A LBD binder	aDG glyco up	MPTP block
Cc1ccc(NS(=O)(=O)c2ccc(NC(=O)c3ccc(Br)o3)cc2)c(C)c1	-1	68	6	11*	0	37
Cc1ccc(C)c(NC(=O)c2ccc(S(=O)(=O)C(F)F)cc2)c1	-1	29	0	2	0	2
CCCCCn1c(SCC(=O)OCC)nc2cc(C(=O)NCc3ccco3)ccc2c1=O	0	73*	0	0	0	2
CCCCC#Cc1nc(N)c2ncn([C@@H]3O[C@H](C(=O)NCC)[C@@H](O)[C@H]3O)c2n1	.	20	.	.	.	.
Cc1cc(C(=O)N/N=C/c2cc([N+](=O)[O-])ccc2O)c2ccccc2n1	-1	71*	-1	-20	0	5
Cc1sc(NC(=O)CN(Cc2ccc(F)cc2)C(=O)C(C)(C)C)c(C(N)=O)c1C	-1	11	-2	0	0	1
Cc1ccc(/C=C2\SC(=S)N(CCC(=O)NNC(=O)c3ccccc3O)C2=O)cc1	4	.	2	16*	0	4
CCN(CC)S(=O)(=O)c1ccc(C(=O)Nc2cccc(C)c2)cc1	-2	77*	0	-36	0	0
Cc1ccc(NS(=O)(=O)c2ccc(C(=O)NNC(=O)c3ccccc3O)cc2)cc1	-3	.	0	10*	0	0
COc1cccc(NC(=O)c2ccc(-c3ccc([N+](=O)[O-])cc3)o2)c1	0	14	3	17*	0	0
COc1ccc(CCCNC(=O)C2Cc3c(-c4cccc(C(C)=O)c4)ccnc3O2)cc1 (stereo not given)	.	.	.	.	0	1
COc1cc(-c2coc3c(C(=O)NC4CCCCC4)cccc23)ccc1O	.	.	.	.	1	0
CCn1cc(Br)c(C(=O)Nc2ccc(Cl)cc2Cl)n1	6	44	0	-6	0	5
COc1ccc(Nc2nc(-c3cc4cccc(OC)c4oc3=O)cs2)cc1	5	39	2	16*	0	4
CCOc1ccc2nc(NC(=O)C(NS(=O)(=O)c3cccc4nsnc34)C(C)C)sc2c1 (stereo not given)	0	20	2	-10	0	0
COc1ccc(-c2nc3ccc(Br)cn3c2CC(C)(C)C)cc1OC	.	.	.	.	0	0
Cc1[nH]c2ccccc2c(=O)c1CN1CCCCC1	0	19	-1	-2	0	-2
Cc1cc(C)c(NC(=O)CN2C(=O)NC3(CCCCC3)C2=O)c(Cl)c1	1	71*	-1	-2	0	0
Fc1ccc(Cn2c(-c3cscn3)nc3ccccc32)c(Cl)c1	0	94*	-1	-3	1	1
Cc1ccc(Cl)cc1N1CCN(Cc2nnnn2Cc2ccco2)CC1	.	72*	.	3	1	3
CCCc1ccc(-c2cc(C(=O)NCCc3ccc(S(N)(=O)=O)cc3)c3ccccc3n2)cc1	3	11	6	12*	2	0
CC(C)(C)OC(=O)N1CCC(c2cc(-c3cccs3)n[nH]2)CC1	-4	-18	3	0	1	-2
O=c1[nH]c2cc3c(cc2cc1CN(Cc1ccccc1)Cc1nnnn1Cc1ccco1)OCCO3	.	-91	.	-5	0	-4
c1ccc(Oc2nc3ccccc3n3cccc23)cc1	-4	70*	-1	3	0	3
CCCC(=O)N1CCC1(C)C(=O)NS(=O)(=O)c1cccc(C)c1 (stereo not given)	.	.	.	.	0	-2
SMILES	UPR XBP1 act	CHOP inhibitor	UPR CHOP act	NR3A LBD binder	aDG glyco up	MPTP block
O=C(Nc1cccnc1)c1cc(-c2cc(Cl)ccc2O)n[nH]1	7	-12	7	32*	0	46
CC1CCN(Cc2c(C(=O)N/N=C/c3cc(Br)ccc3O)nnn2-c2nonc2N)CC1	1	.	-2	13*	1	-1
CCc1cccc2sc(NC(=O)C3CC3)nc12	0	.	0	12*	0	-1
Cc1ccc(/C=N/NC(=O)c2c[nH]c3ccccc23)s1	-4	-28	9	35*	0	1
Cc1cccc(NC(=O)CSc2nnc(CNC(=O)c3ccco3)n2C)c1C	-1	.	1	1	0	1
COc1cc2cc(C(=O)Nc3ccc4c(c3)OCCO4)[nH]c2cc1OC	-7	.	-5	11*	0	-2
Cc1nc2ccccc2n1CCc1nc2c3ccccc3nc(SCC#N)n2n1	20	-26	0	.	.	.
COCC(O)Cn1ccnc1[N+](=O)[O-] (stereo not given)	.	.	.	.	0	0
C=CCN1C(=O)C(CC(=O)Nc2ccc(OCCC)cc2)N(CCCN2CCN(Cc3ccccc3)CC2)C1=S (stereo not given)	7	94*	4	-2	1	14
NS(=O)(=O)c1ccc(CNC(=S)Nc2ccc(Cl)c(Cl)c2)cc1	-4	-10	-2	12*	0	1
Cc1cc(C)n2nc(-c3ccc(Br)cc3)cc2n1	3	.	9	0	0	0
O=c1[nH]c(/C=C/c2ccccc2F)nc2ccccc12	-1	.	1	39*	0	-1
CCc1ccc(C2=NN(c3ccc(S(N)(=O)=O)cc3)C(c3ccc(F)cc3)C2)cc1 (stereo not given)	12	90*	-1	8	3	3
CC(/C=N/N1C(=O)CSC1=S)=C\c1ccccc1	4	13	0	-8	0	-1
COc1ccc(C(=O)OCC(=O)Nc2nc3c(F)c(F)c(F)cc3s2)cc1OC	1	-11	1	1	0	0
O=c1cc(N2CCN(c3ccc(F)cc3)CC2)[nH]c(=O)n1C1CCCCC1	-3	72*	-3	-1	0	-3
CCCCOc1ccc(/C=C/C(=O)OCC(=O)NC(=O)NCC(C)C)cc1OCC	-3	72*	1	1	0	4
Cc1ccc(/C(N)=N/OC(=O)c2ccc(C)cc2Cl)cc1	-6	-5	1	197*	0	0
